pIC50: −log10 of the molar value. Activity calls are given as the source filed them. The calls are words filed in the database; no cut-off is given here.

Test [1] can be described thus: Cytotoxicity against human HCT116 cells after 48 hrs by WST8 assay. In kind it is functional, cell-based. To be noted: HCT-116, 48 h. A digest of the protocol:
(§1)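 WST-8 viability after 48 h exposure to a concentration series. Plating was 1 × 10^4 or 5 × 10^3 cells per well. HeLa and HuH-7 were grown in DMEM and HCT116 in RPMI 1640, each with 10% FBS. HUVEC were grown in endothelial cell growth medium. Kit reagent was added for 30–180 min at 37 °C, then absorbance was read at 450 nm. Doxorubicin was the positive control.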
A general note: Formazan colour is commonly taken as a measure of viable cells.

Test [2] is described as follows: Cytotoxicity against human HuH7 cells after 48 hrs by WST8 assay. To be noted: Huh-7, 48 h. The test is classed as functional, cell-based. In outline:
as §1

In test [3] the test system is HeLa. Briefly: Cytotoxicity against human HeLa cells after 48 hrs by WST8 assay. The test is classed as functional, cell-based. A digest of the protocol:
as §1

For test [4], the system named is HUVEC. Briefly: Cytotoxicity against HUVEC cells after 48 hrs by WST8 assay. The test is classed as functional, cell-based. To be noted: Homo sapiens. In outline: as §1
Test [5] has as its system HeLa. Briefly: Cytotoxicity against human HeLa cells assessed as reduction in cell viability at 10 to 30 uM in presence of 10 mM NAC after 48 hrs by WST8 assay. In kind it is functional, cell-based. A digest of the protocol:
(§2)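 HeLa cells were exposed to 0–30 μM agent for 48 h, with or without 10 mM N-acetylcysteine as ROS scavenger. Viability was then read by WST-8 (tetrazolium reduction, absorbance 450 nm). Data are mean ± SD, n = 3.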

In test [6] the test system is HeLa. The test can be described thus: Induction of cell death in human HeLa cells at 10 uM after 1 hr.
Test [7] relates to HeLa. Briefly: Induction of ROS generation in human HeLa cells at 1 uM after 3 hrs by CM-H2DCFDA dye based assay. In kind it is functional, cell-based. A digest of the protocol:
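HeLa cells were treated with agent over 0–10 μM; the methods give 1 h and the figure legend gives 3 h. Cells were then loaded with 10 μM CM-H2DCFDA for 20 min at 37 °C and washed. DCF fluorescence was read on a plate reader at ex 490/em 535 nm, n = 3.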

The test system of test [8] is HeLa. Briefly: Induction of apoptosis in human HeLa cells assessed as DNA fragmentation at 4 uM after 48 hrs by TUNEL assay. The test is classed as functional, cell-based. A digest of the protocol:
(§3)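 HeLa cells were plated at 2.5 × 10^4 per chamber-slide well and exposed for 48 h at 37 °C. Doses were 4.0 μM test agent or 0.2 μM doxorubicin (positive control). DNA fragmentation was detected by TUNEL (ApopTag Red) under fluorescence microscopy. Apoptotic cells were counted among ≥200 cells per condition, as mean ± SD of three independent experiments.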

The subject of test [9] is HeLa. The test can be described thus: Cytotoxicity against human HeLa cells assessed as reduction in cell viability in presence of 10 mM NAC after 48 hrs by WST8 assay. The test is classed as functional, cell-based. In outline: as §2
Test [10] concerns HeLa. The test can be described thus: Induction of apoptosis in human HeLa cells assessed as DNA fragmentation at 0.2 uM after 48 hrs by TUNEL assay. The test is classed as functional, cell-based. A digest of the protocol:
as §3

The subject of test [11] is HeLa. The test can be described thus: Induction of ROS generation in human HeLa cells at 10 to 60 uM after 3 hrs by CM-H2DCFDA dye based assay. In kind it is functional, cell-based.

The pIC50 is −log10 of the IC50, conventionally taken in molar units. With `CC(=O)Cc1c(C)c(O)c2c(c1O)C(=O)CCC2O` (stereo unspecified), the pIC50 was less than 4.52 in [1], less than 4.52 in test [2], less than 4.52 in test [3] and 5.24 in test [4].

As to `CC(=O)Cc1c(C)c(O)c2c(c1O)C(=O)CCC2=O`, the result in test [5] was inactive. The pIC50 is 5.96 in [1], 5.72 in [2], 5.40 in test [3] and 5.74 in [4]. In addition, the outcome in test [6], in [7] and in test [8] was Active.

Consider `COC1=CC(=O)c2c(O)c(C)c(CC(C)=O)c(O)c2C1=O` [JAVANICIN], for which the pIC50 in [1] was 5.26; in [2], 5.17; in [3] it was 5.05; in test [4], 5.64.

Consider `CC/C(=C(\c1ccccc1)c1ccc(OCCN(C)C)cc1)c1ccccc1`, for which, in [9], the outcome was Active.

Consider `COc1cccc2c1C(=O)c1c(O)c3c(c(O)c1C2=O)C[C@@](O)(C(=O)CO)C[C@@H]3O[C@H]1C[C@H](N)[C@H](O)[C@H](C)O1` [DOXORUBICIN], for which the pIC50 in test [1] was 6.60; in test [2] it was 6.66; in test [3], 6.66; in test [4], 6.40. Besides, the outcome in test [10] was Active.

With `COc1cc(O)c2c(c1O)[C@H](O)[C@@H]1C[C@](C)(O)OC[C@@H]1C2=O`, the pIC50 in test [1] is less than 4.52; in test [2] it was 4.57; in test [3], less than 4.52; in test [4], 4.88.

As to `COc1cc(O)c2c(c1O)C(=O)[C@@H](CC(C)=O)[C@H](C)C2=O`, the pIC50 is 4.81 in [1], 4.97 in [2], 5.10 in test [3] and 5.11 in [4].

For the compound `CC1=CC(=O)c2ccccc2C1=O`, the outcome in test [11] was Active.
